In the EternaBench riboswitch data:

Tested on: MS2 coat protein
Assay: apparent Kd, MS2 coat protein; higher = weaker binding; RNA-MaP array; FMN 200 µM where present
Summary of the method: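 Each design was made on Illumina sequencing-chip clusters by stalled E. coli RNA polymerase and titrated with SNAP-549-labelled MS2 coat protein from 0.7 or 1.5 nM, doubling to 3 µM, in the absence and then the presence of constant ligand. The buffer was 100 mM Tris-HCl pH 7.5, 80 mM KCl, 4 mM MgCl2, BSA, DTT, yeast tRNA and Tween-20. The apparent Kd is the median of filtered per-cluster fits of binding curves, with green signal normalised to red-channel RNA signal and control-cluster median Fmax.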

[1] = designed as: OFF switch for flavin mononucleotide, no ligand
[2] = ligand present: flavin mononucleotide, designed as: OFF switch for flavin mononucleotide
[3] = designed as: ON switch for flavin mononucleotide, no ligand
[4] = ligand present: flavin mononucleotide, designed as: ON switch for flavin mononucleotide

Sequence	apparent Kd [1]	apparent Kd [2]	apparent Kd [3]	apparent Kd [4]
CUUGUGUUAGGAUAUGCGCCCUGCAGAAGCAGGGCCAGAGAGCAGAAGGAACAUGAGGAUCACCCAUGUGUGAC	65.5 nM	53.7 nM	–	–
UUUUGGUAAGGAUAUGCGUAGAUCUCGGAAACGAGAUCUACGCAGAAGGUACAUGAGGAUCACCCAUGUUGAUU	24.2 nM	83.3 nM	–	–
GUUUAGUGAGGAUAUGUGGCAUCGCUCGAGCGCGGUCGGCUACAGAAGGCACAUGAGGAUCACCCAUGUUUCUC	41.8 nM	471 nM	–	–
UGUUUUCAUGUAGGAUAUGCUUGUCGUAGAUACGCAGAAGGACAUGAGGAUCACCCAUGUUAAAGCGUCAGAGUAUAGAUUCUU	17.9 nM	45.6 nM	–	–
UGGUGAAGUGUAGGAUAUGGAGAUGGGUUUUGGCCAGAAGGACAUGAGGAUCACCCAUGUGGUAGAGGGUUGGUGGUGGCUCGU	31.6 nM	24.3 nM	–	–
UUGUUGUAUGUAGGAUAUGCAUAUUAUUAUUAUGCAGAAGGACAUGAGGAUCACCCAUGUAUGUUAUUAUUAUAUGUUAUAUGU	33.6 nM	42.6 nM	–	–
GAUUGUUUUUAGAAGGUGCCGGCGAGAGCCGCAACAUGAGGAUCACCCAUGUGUCGGUGACGACGCAAGGAUAUGGAGGUGGUU	–	–	217 nM	108 nM
CACAAUCUAUCUGAGGAUAUCAUGAAAAAAACAUGAGGAUCACCCAUGUGCAGGAAAACUGCAUAUGAGAAGGCAGAUAGAUUGG	–	–	658 nM	28.3 nM
GCAAAACAUGAGGAUCACCCAUGUCAACAAAAUCAAGGAUAUGAGCCGGCAAUGCCAGCAUCAGAAGGUGAACCUU	–	–	81.9 nM	86.5 nM
AGAUGACAAUGUCAUCUUCGUCGGACAUGAGGAUCACCCAUGUAGGAUAUGCUACUCAAAGAGUAGCAGAAGGACAUGUGUCUU	19.7 nM	41.1 nM	–	–
GUAGCAUAGGCAGGAUAUUCAUAUAAUAAAUAAACAUGAGGAUCACCCAUGUGGCGAAAGCCUUGGGAGAAGGGCCAAUGCUAC	–	–	933 nM	60.9 nM
GUUAUAAAGGUAGGAUAUUGUAUUAUAAUUAAAUAAGAAGGAUCUCACAUGAGGAUCACCCAUGUAAGAGGAUCACCCAUGUAU	9.63 nM	8.14 nM	–	–
CCGAAACCUCAGAAGGACCACAUGAGGAUCACCCAUGUCAAGCAAAACGGUAGGAUAUGAGGGAAAAGUCGGUGUACCCGACAG	–	–	8.93 nM	5.76 nM
UUUUACGUUUCGUAGCAGUGUCAUCGAGAAGGCCCUGACAUGAGGAUCACCCAUGUUGUUACAUGGGAGGAUAUCGAUGAUAAA	–	–	15.9 nM	5.75 nM
CAUACAGUAGUUAGGAUAUUGCAACGUACACGGAACGAGAAGGGACAUGAGGAUCACCCAUGUAGAUUGUAAAG	21.8 nM	21.1 nM	–	–
AAGCCUCUUGUCAGGAUAUCUGUCGGUCCUCCAAGAGAGAAGGGACAUGAGGAUCACCCAUGUAAGCCCAGGGA	16.1 nM	27.9 nM	–	–
CCUGCACAUGAGGAUCACCCAUGUUAGGAUAUCUCGCCGUCGGCUUGCCGACGGUAUUAGAGAAGGGACAAGGG	34.7 nM	45.5 nM	–	–
CAGGUAGACUGAGGAUAUACACUAAACAGCUAGUCUAUCUAGCUGCCUACAUGAGGAUCACCCAUGUAGAAGGCAGUCUGCCUG	15.8 nM	18.2 nM	–	–
UAAUCUCAGAUAGGAUAUAUAGGAUAACUUAAGACCUAACAUGAGGAUCACCCAUGUGAUUAUUCGUAGAAGGAUCAUUGACCC	–	–	–	171 nM
AUGCAGGGCGAGAAGGAGCGACAUGAGGAUCACCCAUGUAUCUUCAACUCGCUAGGAUAUCGGGUUGUAUUGAAAAUUAUUGAA	4.86 nM	5.5 nM	–	–
GGACGUUACAUCUACAUGAGGAUCACCCAUGUCUCUUGAGAUGAGGAUAUGUAUACGAAUCGUUUAUAGAAGGCAUGAACGUCC	–	–	144 nM	138 nM

Sequence	apparent Kd [1]	apparent Kd [2]	apparent Kd [3]	apparent Kd [4]
CAGUUCUGAGGAUAUCCAUCCUCCUACAUGAGGAUCACCCAUGUUUCCCUCUGGGUUUUCGGAGAAGGCAGUUAUU	321 nM	556 nM	–	–
GGAUUUCCUGAGGAUAUUGUAUCACCUGAUUGAUAAGAAGGCAGAACAUGAGGAUCACCCAUGUGGGUAUUCGG	92.9 nM	88.4 nM	–	–
GCUCAGUAAGGAUAUUAAUGGCACUGUUAUUCAGCGCCAGCUGAGAAGGUACAUGAGGAUCACCCAUGUGGUGA	228 nM	135 nM	–	–
CAAUUGGCACAGAAGGGUGACAUGAGGAUCACCCAUGUAGCGUGGCACUCAGGAGAAGCCACGCCACAGGAUAUGUGCGGGCAC	–	–	34.6 nM	41.6 nM
UUAUUGUGAGGAUAUCCAAUAUAUGACAUGAGGAUCACCCAUGUUUCCACUCGUACCUCCGGAGAAGGCACAUUUU	30.8 nM	21.7 nM	–	–
GUAGCAUACCGAGGAUAUUCUUAUAAUAAAUAAACAUGAGGAUCACCCAUGUGGCGAAAGCCAAGGGAGAAGGCGGAAUGCUAC	–	–	87.7 nM	20.1 nM
GUGGUUCGCGAGAAGGGAGCUUAAGGACGCGGCUCAGGAUAUCGUACAUGAGGAUCACCCAUGUGCUGGCAUCUCCAGUGCGUG	118 nM	56.1 nM	–	–
UCUAUGUAAGAGAAGGAGGACUUCAUGAGGAUCACCCAUGUGUUAGUACUUAGGAUAUUUGACAACAUGAGGAUCACCCAUGUC	–	–	65.7 nM	61.7 nM
CAGUAGAUCCGAGGAUAUACAAUCCGGAAACGGUACAUGAGGAUCACCCAUGUAGAAGGCGGAUCUACAGGUACUAAAGUACCG	6.37 nM	9.59 nM	–	–
AGAACUGAUAGAGGAUAUGUUUUACAUGAGGAUCACCCAUGUGUACAAGGAUCAAUAUAUUUGUUACAGAAGGCUAUUAGUGAG	11.8 nM	18.7 nM	–	–
UGCCUGAGUCGAGGAUAUUAUGGAUCAAUUAAUACAUGAGGAUCACCCAUGUAAUUAAUUUAACAUGAGAAGGUGACUCAGGCU	–	–	12.2 nM	10.2 nM
AGUUAAUAUCGAGGAUAUCCUCAUAAACAUGAGGAUCACCCAUGUAGAAUGGGAGAAGGCGAUAUUAACAGCAUGUUACAUGCA	–	–	210 nM	114 nM
CUAUGAGGAAUAGGAUAUUCGAUCAUGAGGAUAGAAGAAGGGUUACAUGAGGAUCACCCAUGUAUGCACAUGAGGAUCCCUUAG	235 nM	226 nM	–	–
CAAUUCCGAGGAUAUACAUGAGGAUCACCCAUGUCGGGCCUCAGCGUUUAGCGCCUAAGUAGAAGGUGGGUUUC	42.9 nM	40.4 nM	–	–
CUUUUGUGAGGAUAUCAGUAGUUAAUAAAUAAAAUUACUACUGAGAAGGCACAUGAGGAUCACCCAUGUUCCUC	37.1 nM	211 nM	–	–
GGGUACAUCGGAGGAUAUCAUGUAAAUACAUGAGGAUCACCCAUGUCGAUGGAGACAUCGGAGAUUGAGAAGGCCGAUGUACCC	–	–	178 nM	9.58 nM
CGAGACCUCACAGGAUAUGCUGGACUUUGUCCAGCAGAAGGGUGAAAACAUGAGGAUCACCCAUGUAUGGUCUCCAAAUUUAAC	–	–	175 nM	12.9 nM
UGUUUGGGAGGAUAUCCAAUAUAUGACAUGAGGAUCACCCAUGUUUCCACUCGUACCUCCGGAGAAGGCCCUGCGU	24.7 nM	22 nM	–	–
CUUAGACAUGAGGAUCACCCAUGUGAGGAUAUGAUGCGAUCGUCGAAAGACGAUAGCAUCAGAAGGCACAUAUG	132 nM	301 nM	–	–
ACAUGAGGAUCACCCAUGUAAUGAAGGGUACUAUACUAAACGUAGGAUAUCGAUGUAAGAUUGUACGAGAAGGACGAUUGCCUU	–	38.8 nM	–	–
GUGGUACAUGAGGAUCACCCAUGUUAGGAUAUCGCGUGAGGUUUUGCUUCCGCGCGCGCGAGAAGGGACGUCUU	28.3 nM	23.9 nM	–	–
